From paper PMC10962649 (Journal of Food and Drug Analysis, 2024)
Marks after values point to notes of the source that are not given here.

Tests used:
MRP2 [1] = target: MRP2 (Homo sapiens, UniProt Q92887); format: cell-based; conditions: MDCKII-MRP2 cells, 100 μM spiked in blank serum, Fig. 3(C)
MRP2 [2] = target: MRP2 (Canis lupus familiaris, UniProt A0A8I3SCV5); assay: MRP2 activity: intracellular accumulation of GSMF; format: cell-based; conditions: MDCKII-WT cells
MDCKII-BCRP cells = assay: MTT assay for cell viability, MDCKII-BCRP cells; format: cell-based, canine; conditions: 100 μM, MDCKII-BCRP cells (data not shown)
Summary of the method: (§1)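 MDCKII cells (wild-type or BCRP-overexpressing, from the Netherlands Cancer Institute) were grown in DMEM with 10% FBS and 1% penicillin-streptomycin-glutamine at 37 °C under 5% CO₂. Viability after exposure to test agents was measured by MTT assay, following a cited method with minor modification.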

MDCKII-WT cells = assay: MTT assay for cell viability, MDCKII-WT cells; format: cell-based, canine; conditions: 150 μM, MDCKII-WT cells (data not shown)
Summary of the method: as §1

BCRP = target: T1, BCRP (Homo sapiens, UniProt Q9UNQ0); conditions: concentrations of 12.5–100 μM; cited from earlier work
T1 sequence (Q9UNQ0 1-655): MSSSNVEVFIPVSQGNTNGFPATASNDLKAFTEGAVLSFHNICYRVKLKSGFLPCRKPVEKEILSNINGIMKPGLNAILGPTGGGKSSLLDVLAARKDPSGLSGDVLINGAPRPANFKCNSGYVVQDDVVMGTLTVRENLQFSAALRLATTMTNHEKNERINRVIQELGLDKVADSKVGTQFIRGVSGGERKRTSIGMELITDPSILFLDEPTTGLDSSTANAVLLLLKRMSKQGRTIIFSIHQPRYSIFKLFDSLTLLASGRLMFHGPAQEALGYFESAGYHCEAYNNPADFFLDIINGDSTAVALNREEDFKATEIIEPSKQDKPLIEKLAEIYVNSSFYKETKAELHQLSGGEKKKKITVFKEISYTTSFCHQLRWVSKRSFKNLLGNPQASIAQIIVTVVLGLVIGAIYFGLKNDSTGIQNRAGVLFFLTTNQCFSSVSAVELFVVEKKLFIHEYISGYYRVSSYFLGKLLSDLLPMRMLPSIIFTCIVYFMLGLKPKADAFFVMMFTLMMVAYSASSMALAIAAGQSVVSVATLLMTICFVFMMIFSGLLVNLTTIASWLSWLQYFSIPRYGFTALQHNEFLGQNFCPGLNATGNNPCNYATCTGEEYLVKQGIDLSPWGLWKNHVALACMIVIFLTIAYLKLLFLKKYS

[3] = Pharmacokinetics of oral MTX in rats alone and coadministered with MOC; format: in vivo, Sprague–Dawley rats
Summary of the method: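 Groups were dosed orally and in parallel: MTX 5.0 mg/kg with an equal volume of water (n = 6), or with decoction given 0.5 h earlier. Rats were fasted overnight. Tail-vein blood (0.5 mL) was drawn at 0.25–48 h, and serum MTX was measured by fluorescence polarization immunoassay using the kit calibration. AUC0-t was derived by noncompartmental analysis.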

[4] = Mortality of rats observed during the pharmacokinetic study; format: in vivo, Sprague–Dawley rats; conditions: oral MTX 5.0 mg/kg alone or coadministered with MOC (three groups)
Summary of the method: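 Male Sprague–Dawley rats (350–450 g) were fasted overnight with water allowed, and food was returned 3 h after dosing. They received oral MTX 5.0 mg/kg, given alone with water or 0.5 h after oral decoction at 2.0 or 4.0 g/kg. A fourth group got 2.0 g/kg thrice daily for 2 days before MTX. Deaths were noted over the 48-h sampling period.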

[5] = 50 μM, MN/HK experiment, Fig. 3(B)

MRP2 (Canis lupus familiaris, UniProt A0A8I3SCV5), sequence (A0A8I3SCV5 1-1544): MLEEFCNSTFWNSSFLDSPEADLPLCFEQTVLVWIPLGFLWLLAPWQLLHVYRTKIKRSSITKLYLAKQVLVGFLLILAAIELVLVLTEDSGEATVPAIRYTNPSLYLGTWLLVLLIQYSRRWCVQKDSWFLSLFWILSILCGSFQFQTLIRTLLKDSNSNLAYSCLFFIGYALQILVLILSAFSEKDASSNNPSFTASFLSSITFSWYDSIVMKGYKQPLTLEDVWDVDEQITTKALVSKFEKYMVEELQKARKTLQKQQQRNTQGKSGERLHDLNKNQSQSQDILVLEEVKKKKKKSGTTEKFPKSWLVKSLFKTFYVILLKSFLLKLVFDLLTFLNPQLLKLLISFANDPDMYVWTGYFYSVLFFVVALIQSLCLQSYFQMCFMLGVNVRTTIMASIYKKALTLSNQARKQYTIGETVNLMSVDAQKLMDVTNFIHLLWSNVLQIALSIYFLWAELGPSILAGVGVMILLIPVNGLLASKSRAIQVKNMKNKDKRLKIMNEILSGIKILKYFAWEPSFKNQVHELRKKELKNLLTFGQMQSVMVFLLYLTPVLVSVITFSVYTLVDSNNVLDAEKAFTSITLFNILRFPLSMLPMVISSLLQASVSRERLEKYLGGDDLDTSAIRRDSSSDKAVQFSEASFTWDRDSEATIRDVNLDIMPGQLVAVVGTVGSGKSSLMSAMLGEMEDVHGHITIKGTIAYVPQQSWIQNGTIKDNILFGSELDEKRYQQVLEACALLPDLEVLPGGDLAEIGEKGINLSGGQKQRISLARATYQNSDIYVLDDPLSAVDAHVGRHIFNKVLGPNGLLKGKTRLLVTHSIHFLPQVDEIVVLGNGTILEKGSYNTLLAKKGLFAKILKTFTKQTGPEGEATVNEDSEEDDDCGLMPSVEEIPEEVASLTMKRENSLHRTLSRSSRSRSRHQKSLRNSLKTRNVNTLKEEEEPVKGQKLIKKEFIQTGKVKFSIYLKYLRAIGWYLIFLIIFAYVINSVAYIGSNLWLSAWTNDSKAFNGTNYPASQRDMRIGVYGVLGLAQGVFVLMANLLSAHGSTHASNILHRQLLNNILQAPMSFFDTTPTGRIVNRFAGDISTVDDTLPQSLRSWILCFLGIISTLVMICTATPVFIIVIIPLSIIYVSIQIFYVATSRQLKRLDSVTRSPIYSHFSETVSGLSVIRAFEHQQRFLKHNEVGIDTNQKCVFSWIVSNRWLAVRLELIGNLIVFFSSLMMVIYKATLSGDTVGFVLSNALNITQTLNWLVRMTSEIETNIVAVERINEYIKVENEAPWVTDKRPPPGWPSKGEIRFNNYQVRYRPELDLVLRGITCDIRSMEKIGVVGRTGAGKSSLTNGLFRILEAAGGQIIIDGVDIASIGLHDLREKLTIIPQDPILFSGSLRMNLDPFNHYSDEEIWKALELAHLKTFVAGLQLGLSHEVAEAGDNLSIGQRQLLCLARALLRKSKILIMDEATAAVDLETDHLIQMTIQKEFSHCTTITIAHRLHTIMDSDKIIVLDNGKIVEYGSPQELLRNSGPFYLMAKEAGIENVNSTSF
MRP2 (Homo sapiens, UniProt Q92887), sequence (Q92887 whole entry): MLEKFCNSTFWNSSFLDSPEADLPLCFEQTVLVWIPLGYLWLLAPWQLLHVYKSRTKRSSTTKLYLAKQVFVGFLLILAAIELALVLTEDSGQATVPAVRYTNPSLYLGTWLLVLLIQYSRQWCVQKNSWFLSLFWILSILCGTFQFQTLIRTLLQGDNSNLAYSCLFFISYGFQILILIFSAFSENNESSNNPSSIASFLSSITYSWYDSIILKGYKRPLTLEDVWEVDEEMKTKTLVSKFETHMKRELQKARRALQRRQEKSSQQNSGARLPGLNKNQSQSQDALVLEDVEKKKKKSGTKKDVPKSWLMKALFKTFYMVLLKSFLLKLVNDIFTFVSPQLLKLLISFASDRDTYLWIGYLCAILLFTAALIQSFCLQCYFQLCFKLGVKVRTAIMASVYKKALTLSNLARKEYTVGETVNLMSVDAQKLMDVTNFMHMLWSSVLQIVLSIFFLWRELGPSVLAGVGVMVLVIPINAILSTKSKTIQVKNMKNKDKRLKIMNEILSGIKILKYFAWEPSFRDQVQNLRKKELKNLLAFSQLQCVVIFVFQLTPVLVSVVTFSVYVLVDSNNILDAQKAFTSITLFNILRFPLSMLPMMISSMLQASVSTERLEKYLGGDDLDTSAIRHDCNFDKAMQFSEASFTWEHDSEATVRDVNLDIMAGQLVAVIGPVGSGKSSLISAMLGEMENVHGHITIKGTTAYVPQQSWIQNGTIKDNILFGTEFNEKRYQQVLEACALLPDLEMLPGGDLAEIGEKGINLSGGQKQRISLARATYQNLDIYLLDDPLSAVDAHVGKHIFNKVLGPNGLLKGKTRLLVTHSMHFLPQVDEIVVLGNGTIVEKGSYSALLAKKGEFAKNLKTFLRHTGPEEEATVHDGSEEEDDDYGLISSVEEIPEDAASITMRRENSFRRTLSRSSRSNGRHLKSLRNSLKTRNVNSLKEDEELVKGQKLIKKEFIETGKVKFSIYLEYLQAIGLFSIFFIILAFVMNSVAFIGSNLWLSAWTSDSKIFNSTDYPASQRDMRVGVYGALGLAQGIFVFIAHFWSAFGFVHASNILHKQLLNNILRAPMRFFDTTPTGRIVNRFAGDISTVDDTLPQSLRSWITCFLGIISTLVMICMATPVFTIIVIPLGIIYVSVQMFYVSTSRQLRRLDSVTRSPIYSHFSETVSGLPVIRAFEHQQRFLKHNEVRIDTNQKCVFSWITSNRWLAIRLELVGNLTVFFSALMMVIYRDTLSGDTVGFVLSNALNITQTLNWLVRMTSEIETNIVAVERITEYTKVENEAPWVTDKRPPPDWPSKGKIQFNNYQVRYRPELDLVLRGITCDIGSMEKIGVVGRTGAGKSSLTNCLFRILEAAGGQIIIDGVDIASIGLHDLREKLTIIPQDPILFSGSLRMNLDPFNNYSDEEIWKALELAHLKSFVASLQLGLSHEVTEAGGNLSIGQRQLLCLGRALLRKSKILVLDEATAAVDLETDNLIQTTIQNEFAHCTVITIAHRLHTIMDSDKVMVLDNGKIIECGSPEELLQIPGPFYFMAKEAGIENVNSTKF

| Structure (SMILES) | Increase of intracellular accumulation of GSMF (MRP2 [1]) | Increase of intracellular accumulation of GSMF (MRP2 [2]; [5]) | Increase of intracellular accumulation of GSMF (MRP2 [2]; 50 μM, positive control in MOC experiment, Fig. 3(A)) | Effect on cell viability (MTT) (MDCKII-BCRP cells) | Effect on cell viability (MTT) (MDCKII-WT cells) | Effect on BCRP (BCRP) | AUC0-t of MTX ([3]; oral MTX 5.0 mg/kg + water (MTX alone), n = 6, mean ± S.E.) | AUC0-t of MTX ([3]; oral MTX 5.0 mg/kg, MOC 2.0 g/kg thrice daily for 2 days, 7th dose 0.5 h before MTX, n = 5, mean ± S.E.) | AUC0-t of MTX ([3]; oral MTX 5.0 mg/kg, single dose MOC 2.0 g/kg 0.5 h before MTX, n = 6, mean ± S.E.) | AUC0-t of MTX ([3]; oral MTX 5.0 mg/kg, single dose MOC 4.0 g/kg 0.5 h before MTX, n = 6, mean ± S.E.) | Mortality of rats during the pharmacokinetic study [4] | Increase of intracellular accumulation of GSMF (MRP2 [2]; 25 μM, MN/HK experiment, Fig. 3(B)) |
| --- | --- | --- | --- | --- | --- | --- | --- | --- | --- | --- | --- | --- |
| CN(C)C(=O)CCSC(SCCC(=O)O)c1cccc(/C=C/c2ccc3ccc(Cl)cc3n2)c1 (centres unmarked) [MK 571, reference compound] | 72% | 331% | 203% | – | – | – | – | – | – | – | – | – |
| C=CCc1ccc(O)c(-c2cc(CC=C)ccc2O)c1 [MN, magnolol] | – | 137% | – | no toxic effects | no toxic effects | significantly inhibited | – | – | – | – | – | – |
| CN(Cc1cnc2nc(N)nc(N)c2n1)c1ccc(C(=O)N[C@@H](CCC(=O)O)C(=O)O)cc1 [MTX, Methotrexate] | – | – | – | – | – | – | 44.6 ± 5.0^a μmol·min·mL^−^1 | 250.2 ± 31.2 μmol·min·mL^−^1 | 201.5 ± 39.2 μmol·min·mL^−^1 | 206.8 ± 35.9 μmol·min·mL^−^1 | all survived very well | – |
| C=CCc1ccc(O)c(-c2ccc(O)c(CC=C)c2)c1 [HK, honokiol] | – | 75% | – | no toxic effects | no toxic effects | significantly inhibited | – | – | – | – | – | 34% |
